Data published in ChEMBL document CHEMBL1275246 (Bioorg Med Chem, 2010).

Key:
[1] = Drug uptake in iv dosed baboon occipital cortex in presence of metergoline; type: ADME, organism-based; conditions: papio anubis, in vivo
Summary of the method: (§1)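 Baboons anesthetized (ketamine i.m., then isoflurane/N2O/O2). […] Dynamic 3D PET for 90 min, brain or torso in view. Region time-activity curves as decay-corrected %ID/cc.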

[2] = Drug uptake in iv dosed baboon occipital cortex in presence of altanserin; type: ADME, organism-based; conditions: papio anubis, in vivo
Summary of the method: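 Baboon pretreated with altanserin 0.5 mg/kg, dissolved in 2% HCl in EtOH, diluted with saline to 30 mL, filter-sterilized (final pH ~5.5). Given 15 min before i.v. radiotracer. Anesthetized animal (ketamine, then isoflurane). 90-min dynamic 3D brain PET; region curves as decay-corrected %ID/cc.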

[3] = Drug uptake in iv dosed baboon occipital cortex in presence of citalopram; type: ADME, organism-based; conditions: papio anubis, in vivo
Summary of the method: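 Citalopram-HBr 5.0 mg/kg (as free base) in 10 mL saline, filter-sterilized, i.v. bolus 20 min before radiotracer in anesthetized baboons. 90-min dynamic 3D brain PET. Region time-activity curves as decay-corrected %ID/cc.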

[4] = Fraction unbound in baboon plasma after 10 mins; type: ADME, cell-free; conditions: papio anubis
Summary of the method: (§2)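 Radiotracer in saline added to pooled baboon plasma (from ≥4 animals). Mixed by inversion, incubated 10 min at room temperature. Total activity sampled. Plasma then centrifuged 10 min through a Centrifree ultrafiltration unit and filtrate counted. %unbound = filtrate activity ×100/total activity.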

Brain = assay: Biodistribution in iv dosed baboon brain after 2 to 10 mins by PET imaging analysis; type: ADME, organism-based; conditions: papio anubis, in vivo
Summary of the method: (§3)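 Female Papio anubis baboons; ketamine 10 mg/kg i.m. induction, then O2/N2O/isoflurane (1–4%). Radiotracer given through a radial arm vein catheter. Dynamic 3D PET over 90 min (55 frames), brain or torso in field of view. Regions of interest drawn on summed images give time-activity curves as decay-corrected %injected dose/cc.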

[5] = Drug uptake in iv dosed baboon frontal cortex in presence of metergoline; type: ADME, organism-based; conditions: papio anubis, in vivo; summary of the method: as §1
[6] = Plasma protein binding in baboon after 10 mins; type: ADME, cell-free; conditions: papio anubis, read-out: PPB; summary of the method: as §2
[7] = Lipophilicity, log D of compound in phosphate buffer solution at pH 7.4; type: physicochemical
Summary of the method: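 Formulated radiotracer partitioned between octanol and phosphate buffer pH 7.4: vortexed 2 min, centrifuged 2 min. Octanol layer serially re-extracted with fresh buffer to give six sample sets, each phase well-counted. logD = log(decay-corrected octanol activity ×10/decay-corrected buffer activity) for each set.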

[8] = Biodistribution in iv dosed baboon gall bladder by dynamic PET imaging analysis; type: ADME, organism-based; conditions: papio anubis, in vivo; summary of the method: as §3
[9] = molecular target: 5-hydroxytryptamine receptor 5A (Homo sapiens) (UniProt P47898); assay: Displacement of [3H]LSD from human cloned 5HT5A receptor
[10] = molecular target: 5-hydroxytryptamine receptor 3A (Homo sapiens) (UniProt P46098); assay: Displacement of [3H]LY278584 from human cloned 5HT3 receptor
[11] = molecular target: 5-hydroxytryptamine receptor 4 (Homo sapiens) (UniProt Q13639); assay: Binding affinity to human cloned 5HT4 receptor
[12] = molecular target: 5-hydroxytryptamine receptor 2C (Rattus norvegicus) (UniProt P08909); assay: Displacement of [3H]Mesulergine from rat cloned 5HT2C receptor
[13] = molecular target: 5-hydroxytryptamine receptor 2B (Homo sapiens) (UniProt P41595); assay: Displacement of [3H]LSD from human cloned 5HT2B receptor
[14] = molecular target: 5-hydroxytryptamine receptor 1D (Homo sapiens) (UniProt P28221); assay: Displacement of [3H][…] from human cloned 5HT1D receptor
[15] = molecular target: 5-hydroxytryptamine receptor 1E (Homo sapiens) (UniProt P28566); assay: Displacement of [3H]5-HT from human cloned 5HT1E receptor
[16] = molecular target: 5-hydroxytryptamine receptor 1B (Homo sapiens) (UniProt P28222); assay: Displacement of [3H][…] from human cloned 5HT1B receptor
[17] = molecular target: 5-hydroxytryptamine receptor 1A (Homo sapiens) (UniProt P08908); assay: Displacement of [3H]8-OH-DPAT from human cloned 5HT1A receptor
[18] = molecular target: Alpha-2C adrenergic receptor (Homo sapiens) (UniProt P18825); assay: Displacement of [3H]clonidine from human cloned adrenergic alpha2c receptor
[19] = molecular target: Kappa-type opioid receptor (Rattus norvegicus) (UniProt P34975); assay: Displacement of [3H]U69593 from rat cloned kappa opioid receptor
[20] = molecular target: D(1A) dopamine receptor (Homo sapiens) (UniProt P21728); assay: Displacement of [3H][…] from human cloned dopamine D1 receptor
[21] = molecular target: D(2) dopamine receptor (Homo sapiens) (UniProt P14416); assay: Displacement of [3H]N-methylspiperone from human cloned dopamine D2 receptor
[22] = molecular target: D(3) dopamine receptor (Rattus norvegicus) (UniProt P19020); assay: Displacement of [3H]N-methylspiperone from rat cloned dopamine D3 receptor
[23] = molecular target: D(4) dopamine receptor (Homo sapiens) (UniProt P21917); assay: Displacement of [3H]N-methylspiperone from human cloned dopamine D4 receptor
[24] = molecular target: Histamine H2 receptor (Homo sapiens) (UniProt P25021); assay: Displacement of [3H]Tiotidine from human cloned histamine H2 receptor
[25] = molecular target: Histamine H4 receptor (Homo sapiens) (UniProt Q9H3N8); assay: Displacement of [3H]histamine from human cloned histamine H4 receptor
[26] = molecular target: Prostaglandin E2 receptor EP3 subtype (Homo sapiens) (UniProt P43115); assay: Displacement of [3H]PGE2 from human cloned EP3 receptor
[27] = molecular target: Prostaglandin E2 receptor EP4 subtype (Homo sapiens) (UniProt P35408); assay: Displacement of [3H]PGE2 from human cloned EP4 receptor
[28] = molecular target: Sodium-dependent noradrenaline transporter (Homo sapiens) (UniProt P23975); assay: Displacement of [3H]nisoxetine from human cloned NET
[29] = molecular target: Alpha-1A adrenergic receptor (Homo sapiens) (UniProt P35348); assay: Displacement of [3H]prazosin from human cloned adrenergic alpha1A receptor
[30] = molecular target: Alpha-1B adrenergic receptor (Homo sapiens) (UniProt P35368); assay: Displacement of [3H]prazosin from human cloned adrenergic Alpha-1B receptor
[31] = molecular target: Alpha-2A adrenergic receptor (Homo sapiens) (UniProt P08913); assay: Displacement of [3H]clonidine from human cloned adrenergic alpha-2a receptor
[32] = molecular target: Delta-type opioid receptor (Homo sapiens) (UniProt P41143); assay: Displacement of [3H]DADLE from human cloned delta opioid receptor
[33] = molecular target: Muscarinic acetylcholine receptor M2 (Homo sapiens) (UniProt P08172); assay: Displacement of [3H]QNB from human cloned muscarinic M2 receptor
[34] = molecular target: Muscarinic acetylcholine receptor M4 (Homo sapiens) (UniProt P08173); assay: Displacement of [3H]QNB from human cloned muscarinic M4 receptor
[35] = Biodistribution in iv dosed baboon heart by dynamic PET imaging analysis; type: ADME, organism-based; conditions: papio anubis, in vivo; summary of the method: as §3
[36] = Biodistribution in iv dosed baboon heart by dynamic PET imaging analysis in presence of metergoline; type: ADME, organism-based; conditions: papio anubis, in vivo; summary of the method: as §1

5-hydroxytryptamine receptor 5A (Homo sapiens), sequence (P47898 whole entry): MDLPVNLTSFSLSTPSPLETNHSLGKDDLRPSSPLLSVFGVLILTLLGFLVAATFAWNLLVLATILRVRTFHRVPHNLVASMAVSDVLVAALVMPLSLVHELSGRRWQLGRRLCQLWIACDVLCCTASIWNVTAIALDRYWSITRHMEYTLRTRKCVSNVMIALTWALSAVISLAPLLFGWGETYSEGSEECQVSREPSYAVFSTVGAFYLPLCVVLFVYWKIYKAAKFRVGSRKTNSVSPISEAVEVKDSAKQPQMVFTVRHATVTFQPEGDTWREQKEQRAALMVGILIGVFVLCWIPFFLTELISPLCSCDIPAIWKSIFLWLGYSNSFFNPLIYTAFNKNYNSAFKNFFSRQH
Muscarinic acetylcholine receptor M2 (Homo sapiens), sequence (P08172 whole entry): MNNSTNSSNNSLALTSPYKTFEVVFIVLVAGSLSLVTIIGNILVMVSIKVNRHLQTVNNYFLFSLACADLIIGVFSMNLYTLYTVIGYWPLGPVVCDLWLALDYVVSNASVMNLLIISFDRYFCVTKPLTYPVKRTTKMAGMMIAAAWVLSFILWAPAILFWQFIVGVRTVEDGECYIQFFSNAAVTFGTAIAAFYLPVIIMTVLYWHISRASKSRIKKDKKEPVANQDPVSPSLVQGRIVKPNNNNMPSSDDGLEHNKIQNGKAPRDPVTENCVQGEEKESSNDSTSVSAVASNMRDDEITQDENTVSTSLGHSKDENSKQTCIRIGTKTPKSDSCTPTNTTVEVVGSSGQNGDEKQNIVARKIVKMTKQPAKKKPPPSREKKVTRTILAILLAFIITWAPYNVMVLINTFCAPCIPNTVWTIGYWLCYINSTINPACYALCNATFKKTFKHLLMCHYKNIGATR
5-hydroxytryptamine receptor 1D (Homo sapiens), sequence (P28221 whole entry): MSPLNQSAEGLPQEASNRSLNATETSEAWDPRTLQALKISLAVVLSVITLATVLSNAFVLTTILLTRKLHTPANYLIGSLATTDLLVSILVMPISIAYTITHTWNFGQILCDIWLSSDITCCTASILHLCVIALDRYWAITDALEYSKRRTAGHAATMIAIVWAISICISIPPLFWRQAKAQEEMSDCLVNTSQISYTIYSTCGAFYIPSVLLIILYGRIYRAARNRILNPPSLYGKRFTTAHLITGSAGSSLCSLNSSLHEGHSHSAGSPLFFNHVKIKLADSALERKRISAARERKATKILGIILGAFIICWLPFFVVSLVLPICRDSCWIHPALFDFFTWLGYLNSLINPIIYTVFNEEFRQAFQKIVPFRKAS
Alpha-2A adrenergic receptor (Homo sapiens), sequence (P08913 whole entry): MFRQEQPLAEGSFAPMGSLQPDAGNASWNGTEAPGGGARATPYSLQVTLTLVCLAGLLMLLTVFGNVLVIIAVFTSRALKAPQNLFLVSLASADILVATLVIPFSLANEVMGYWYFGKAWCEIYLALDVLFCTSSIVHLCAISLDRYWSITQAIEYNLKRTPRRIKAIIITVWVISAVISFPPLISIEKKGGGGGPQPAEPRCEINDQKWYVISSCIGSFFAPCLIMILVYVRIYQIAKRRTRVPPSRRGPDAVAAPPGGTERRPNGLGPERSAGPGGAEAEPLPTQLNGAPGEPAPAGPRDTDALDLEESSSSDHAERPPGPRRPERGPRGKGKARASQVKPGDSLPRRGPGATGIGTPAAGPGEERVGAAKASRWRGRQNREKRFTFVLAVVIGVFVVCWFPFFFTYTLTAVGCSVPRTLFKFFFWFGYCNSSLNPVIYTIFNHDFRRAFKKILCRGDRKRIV
5-hydroxytryptamine receptor 2B (Homo sapiens), sequence (P41595 whole entry): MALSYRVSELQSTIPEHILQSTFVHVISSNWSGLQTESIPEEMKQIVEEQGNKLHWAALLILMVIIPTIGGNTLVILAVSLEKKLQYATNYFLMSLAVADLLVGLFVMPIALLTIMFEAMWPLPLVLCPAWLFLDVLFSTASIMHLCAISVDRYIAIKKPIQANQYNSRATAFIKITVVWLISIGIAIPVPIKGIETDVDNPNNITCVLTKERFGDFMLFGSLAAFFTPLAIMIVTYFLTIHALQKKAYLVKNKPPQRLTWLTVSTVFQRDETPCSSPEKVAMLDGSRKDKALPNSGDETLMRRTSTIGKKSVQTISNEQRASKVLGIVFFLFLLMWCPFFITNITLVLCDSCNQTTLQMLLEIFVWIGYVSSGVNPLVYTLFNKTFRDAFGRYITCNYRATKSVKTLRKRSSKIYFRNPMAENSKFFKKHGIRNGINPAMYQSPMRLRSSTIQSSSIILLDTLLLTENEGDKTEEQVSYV
Kappa-type opioid receptor (Rattus norvegicus), sequence (P34975 whole entry): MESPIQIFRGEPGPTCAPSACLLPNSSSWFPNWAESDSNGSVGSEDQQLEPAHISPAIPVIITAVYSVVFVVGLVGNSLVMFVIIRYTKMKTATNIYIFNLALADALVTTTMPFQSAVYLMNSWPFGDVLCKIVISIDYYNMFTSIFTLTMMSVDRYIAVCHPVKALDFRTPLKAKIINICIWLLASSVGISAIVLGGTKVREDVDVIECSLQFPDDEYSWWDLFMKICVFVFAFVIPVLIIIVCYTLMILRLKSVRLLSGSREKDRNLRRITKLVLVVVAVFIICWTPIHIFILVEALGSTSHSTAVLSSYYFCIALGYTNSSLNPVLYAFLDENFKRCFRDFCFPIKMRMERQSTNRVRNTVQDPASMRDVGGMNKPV
Histamine H4 receptor (Homo sapiens), sequence (Q9H3N8 whole entry): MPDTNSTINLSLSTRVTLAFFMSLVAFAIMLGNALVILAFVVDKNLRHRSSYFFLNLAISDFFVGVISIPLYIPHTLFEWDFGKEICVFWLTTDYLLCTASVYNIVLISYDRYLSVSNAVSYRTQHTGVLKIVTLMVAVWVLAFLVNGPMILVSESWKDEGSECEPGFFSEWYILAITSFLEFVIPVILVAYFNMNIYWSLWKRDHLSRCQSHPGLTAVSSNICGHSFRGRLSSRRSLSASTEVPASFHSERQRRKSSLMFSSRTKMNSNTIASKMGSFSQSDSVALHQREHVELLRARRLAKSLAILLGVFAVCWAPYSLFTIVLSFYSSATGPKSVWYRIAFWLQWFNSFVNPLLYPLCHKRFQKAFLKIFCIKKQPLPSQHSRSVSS
5-hydroxytryptamine receptor 1B (Homo sapiens), sequence (P28222 whole entry): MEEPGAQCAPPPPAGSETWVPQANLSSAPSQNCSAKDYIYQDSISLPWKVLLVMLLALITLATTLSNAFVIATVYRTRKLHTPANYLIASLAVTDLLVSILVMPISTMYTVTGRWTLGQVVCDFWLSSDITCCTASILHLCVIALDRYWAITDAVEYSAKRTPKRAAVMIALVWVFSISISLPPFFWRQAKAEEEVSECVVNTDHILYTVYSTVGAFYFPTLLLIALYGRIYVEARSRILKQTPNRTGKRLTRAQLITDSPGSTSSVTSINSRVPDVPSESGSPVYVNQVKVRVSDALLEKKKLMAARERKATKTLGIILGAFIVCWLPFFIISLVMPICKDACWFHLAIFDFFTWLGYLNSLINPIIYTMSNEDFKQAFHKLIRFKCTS
5-hydroxytryptamine receptor 2C (Rattus norvegicus), sequence (P08909 whole entry): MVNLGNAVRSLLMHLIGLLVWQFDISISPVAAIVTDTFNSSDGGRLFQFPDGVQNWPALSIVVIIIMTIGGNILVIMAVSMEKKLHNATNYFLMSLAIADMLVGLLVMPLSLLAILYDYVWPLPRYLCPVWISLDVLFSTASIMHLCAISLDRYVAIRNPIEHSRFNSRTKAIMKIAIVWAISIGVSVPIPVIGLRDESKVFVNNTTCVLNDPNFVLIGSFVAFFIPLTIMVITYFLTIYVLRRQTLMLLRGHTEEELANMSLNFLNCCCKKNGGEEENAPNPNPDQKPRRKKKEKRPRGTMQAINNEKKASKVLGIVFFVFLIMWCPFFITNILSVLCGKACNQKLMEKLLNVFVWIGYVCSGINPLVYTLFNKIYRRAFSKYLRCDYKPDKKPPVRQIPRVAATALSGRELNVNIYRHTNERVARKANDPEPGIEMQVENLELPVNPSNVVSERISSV
D(4) dopamine receptor (Homo sapiens), sequence (P21917 whole entry): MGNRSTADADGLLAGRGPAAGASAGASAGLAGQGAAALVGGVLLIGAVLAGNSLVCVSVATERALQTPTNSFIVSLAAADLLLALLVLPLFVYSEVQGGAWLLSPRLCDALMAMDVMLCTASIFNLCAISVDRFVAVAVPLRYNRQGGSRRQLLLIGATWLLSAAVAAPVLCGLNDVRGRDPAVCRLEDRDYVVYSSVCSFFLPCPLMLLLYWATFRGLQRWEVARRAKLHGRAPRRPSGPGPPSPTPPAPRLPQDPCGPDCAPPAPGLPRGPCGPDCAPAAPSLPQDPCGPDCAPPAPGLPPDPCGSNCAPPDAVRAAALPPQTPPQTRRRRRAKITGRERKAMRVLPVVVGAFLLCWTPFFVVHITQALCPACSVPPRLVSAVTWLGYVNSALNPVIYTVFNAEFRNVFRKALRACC
D(2) dopamine receptor (Homo sapiens), sequence (P14416 whole entry): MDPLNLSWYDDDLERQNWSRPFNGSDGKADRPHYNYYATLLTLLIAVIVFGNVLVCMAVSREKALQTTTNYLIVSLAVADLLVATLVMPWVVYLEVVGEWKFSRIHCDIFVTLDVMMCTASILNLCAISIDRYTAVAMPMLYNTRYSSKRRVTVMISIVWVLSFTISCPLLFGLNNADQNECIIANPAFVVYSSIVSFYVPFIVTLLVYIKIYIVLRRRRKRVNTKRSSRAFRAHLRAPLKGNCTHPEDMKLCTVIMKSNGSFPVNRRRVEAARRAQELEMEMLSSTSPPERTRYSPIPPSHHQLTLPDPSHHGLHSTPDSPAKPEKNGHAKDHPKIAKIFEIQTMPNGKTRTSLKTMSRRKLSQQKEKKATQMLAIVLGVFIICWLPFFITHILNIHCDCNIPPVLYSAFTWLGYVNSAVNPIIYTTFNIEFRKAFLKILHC

CN1C[C@H](CN[11C](=O)OCc2ccccc2)C[C@@H]2c3cccc4c3c(cn4C)C[C@H]21 [[11C]-METERGOLINE]
Drug uptake [1]: Not Active
Drug uptake [2]: Not Active
Drug uptake [3]: Active
Fu [4]: 0.55%
Drug uptake (Brain): 0.01 %ID
Drug uptake [5]: Not Active
fraction unbound at 10 min [6]: < 0.01
logD [7]: 3.3
Drug uptake [8]: 0.3 %ID

CN1C[C@H](CNC(=O)OCc2ccccc2)C[C@@H]2c3cccc4c3c(cn4C)C[C@H]21 [METERGOLINE]
Activity [9]: 562 nM
Activity [10]: > 10 µM
Activity [11]: 1270 nM
Activity [12]: 9.5 nM
Activity [13]: 2.6 nM
Activity [14]: 0.9 nM
Activity [15]: 1660 nM
Activity [16]: 28 nM
Activity [17]: 10 nM
Activity [18]: 30 nM
Activity [19]: 63.2 nM
Activity [20]: 9 nM
Activity [21]: 74 nM
Activity [22]: 14 nM
Activity [23]: 4.9 nM
Activity [24]: 104 nM
Activity [25]: 12.7 nM
Activity [26]: 21.7 nM
Activity [27]: 15.2 nM
Activity [28]: 1130 nM
Activity [29]: 30 nM
Activity [30]: 123 nM
Activity [31]: 31 nM
Activity [32]: 18.9 nM
Activity [33]: 17.7 nM
Activity [34]: 36.9 nM
Drug uptake [35]: Active
Drug uptake [36]: Active
